Compounds with a hit are over-represented: about 2.4% of the library has one in this group of screens.
VIM-2 inh = blocks Pseudomonas aeruginosa VIM-2 metallo-beta-lactamase | purified VIM-2, nitrocefin hydrolysis, epi-absorbance fluorescence | inhibition, % at 5.6 µM | 290,000 compounds, 0.89% hits | AID 1527;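 active = inhibition above the mean of all tested compounds plus 3 SD, cutoff set per screening run, cut at about 7.5% in these data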;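 note: red hydrolysis product quenches plate fluorescence so inhibitors raise well fluorescence; 0% = enzyme with DMSO and 100% = DMSO without enzyme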
HGIII-sPLA2 inh = Blocks human group III sPLA2 activity; Q9NZ20; QFRET BODIPY PC-A2 liposome hydrolysis, fluorescence; inhibition, % at 12.2 µM; 370,000 compounds, 0.56% hits; AID 743126;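 active = inhibition above mean plus 3 SD of compounds lying within the high and low control bounds, cut at about 19% in these data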;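 note: 0% = median of test compound wells and 100% = no enzyme DMSO wells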
IMP-1 inhibitor = blocks Pseudomonas aeruginosa IMP-1 metallo-beta-lactamase | inhibition, % at 5.6 µM | purified IMP-1, nitrocefin hydrolysis, epi-absorbance fluorescence | 290,000 compounds, 0.45% hits | AID 1556;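 active = inhibition above the mean plus 3 SD of all compounds in the same screening run, cut at about 4.5% in these data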;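 note: 0% = IMP-1 with DMSO and 100% = DMSO wells lacking enzyme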
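Test system: recombinant IMP-1 enzyme, purified / Medium: HEPES buffer pH 7.1 with ZnSO4 and Brij 35 / Doses: single dose, 5.6 µM / Times: 25 °C, 15 min preincubation, 25 min reaction / Detection: Epi-absorbance via hydrolysed-nitrocefin quenching of white-plate fluorescence, 480/530 nm, EDTA stop / Evaluation: percent inhibition from optical density relative to buffer-blank wells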
PfM18AAP inh-1 = blocks P. falciparum M18 aspartyl aminopeptidase; recombinant PfM18AAP, H-Glu-NHMec fluorogenic cleavage; inhibition, % at 7.35 µM; 290,000 compounds, 1.2% hits; AID 1822;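 active = inhibition above the campaign mean inhibition over all tested compounds plus 3 SD, cut at about 28% in these data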;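 note: 0% = plate median of test compound wells and 100% = 2 mM ZnCl2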
PfM18AAP inh-2 = PfM18AAP inhibition, confirmation; shares compounds with PfM18AAP inh-1; recombinant PfM18AAP, H-Glu-NHMec fluorogenic cleavage; inhibition, % at 7.35 µM; 2,400 compounds, 28% hits;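 active = mean inhibition over replicate wells above the hit cutoff set for the earlier primary screen, cut at about 29% in these data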;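 note: 0% = median of test compound wells and 100% = 2 mM ZnCl2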
CTSL1 confirm = counter-screen for PFM18AAP inhibitors: confirmation of human cathepsin L inhibitors; inhibition, % at 5.96 µM; purified cathepsin L1, Z-Leu-Arg-MCA fluorescence; 2,400 tested, under 10 active; AID 2178; shares compounds with PfM18AAP inh-1;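 active = average inhibition across replicates above the hit cutoff set in the earlier primary screen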;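 note: 0% = median of test compound wells and 100% = Z-Phe-Ala-diazomethylketone 1 µM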
Target sequence (P07711 whole entry, looked up): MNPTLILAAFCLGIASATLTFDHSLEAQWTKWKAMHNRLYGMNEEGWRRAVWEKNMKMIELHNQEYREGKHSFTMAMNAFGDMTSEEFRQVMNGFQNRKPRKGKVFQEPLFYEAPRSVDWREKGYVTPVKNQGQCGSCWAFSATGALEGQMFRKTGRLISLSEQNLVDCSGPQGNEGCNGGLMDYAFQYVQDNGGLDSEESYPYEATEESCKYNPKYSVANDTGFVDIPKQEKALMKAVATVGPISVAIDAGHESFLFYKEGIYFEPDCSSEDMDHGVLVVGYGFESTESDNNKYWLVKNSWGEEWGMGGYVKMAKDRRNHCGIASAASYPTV
* = called active by the depositor; nt = no result given.

SMILES	VIM-2 inh	HGIII-sPLA2 inh	IMP-1 inhibitor	PfM18AAP inh-1	PfM18AAP inh-2	CTSL1 confirm
CCOc1ccc(NC(=S)NC(=O)c2c(Br)cnn2C)c([N+](=O)[O-])c1	-3	4	-2	-1	nt	nt
CC1=C(C(=O)N(C(C)C)C(C)C)CC(CC(=O)NCCN2CCOCC2)C(=O)N1CCC1=CCCCC1 (centres undefined)	nt	4	nt	nt	nt	nt
COc1ccccc1N1C(=O)C=C(Sc2nc(C)cc(C)n2)C1=O	-2	-4	-4	35*	-322	-2
O=C(CNC(=O)c1ccco1)OCC(=O)c1ccc(Cl)cc1	-4	4	-2	-12	nt	nt
Oc1ccc(-c2cn3ccccc3n2)cc1	-2	2	-2	6	nt	nt
O=c1c2ccccc2c(/C=N/n2cnnc2)c(O)n1-c1ccccc1	-1	-8	0	65*	72*	1
Cc1ccc(/C=N/n2c(-c3ccc(Cl)cc3)n[nH]c2=S)o1	-5	18	-3	32*	-24	3
COc1cccc(C(NC(=O)c2ccccc2F)NC(=O)c2ccccc2F)c1	0	-1	0	0	nt	nt
N#Cc1ccc(-c2ccccc2)nc1SCC(=O)c1cc2ccccc2oc1=O	-1	4	-3	34*	-19	-1
O=C(CC[C@H]1O[C@@H](n2ccc(=O)[nH]c2=O)[C@H](O)[C@@H]1O)N[C@@H](Cc1ccccc1)C(=O)NCC1CCCO1 (some centres undefined)	nt	2	nt	nt	nt	nt
COc1c(Br)cc(/C=N/n2c(-c3ccccc3)n[nH]c2=S)c(O)c1Br	0	7	-1	45*	-9	-3
Cc1ccc(N(CC(=O)NC(C)(C)C)C(=O)CCC(=O)Nc2ccccn2)cc1	nt	-2	nt	nt	nt	nt
O=C(CCNS(=O)(=O)c1ccccc1)N1CCC(Cc2ccccc2)CC1	0	-6	-3	-1	nt	nt
CC(C)NCC(O)c1ccc(O)c(O)c1 (centres undefined)	1	0	-2	66*	51*	-4
COc1ccccc1C1C2=C(N=c3s/c(=C/c4cccc(OCC(=O)O)c4)c(=O)n31)c1ccccc1CC2 (centres undefined)	-5	-16	-2	36*	-33	-2
O=C(NNc1nccc(C(F)(F)F)n1)Nc1cccc(Cl)c1	-2	nt	1	46*	14	-2
COc1ccccc1N1CCN(S(=O)(=O)c2ccc([N+](=O)[O-])cc2)CC1	nt	4	nt	nt	nt	nt
COCCn1c(=S)[nH]c2ccc(N(C)C)cc2c1=O	-1	7	0	40*	-3	2
Cc1ccccc1NC(=S)c1ccc2ccccc2n1	-2	7	-2	41*	-24	3
CCCC(C)c1nnc(NC(=O)CS(=O)(=O)Cc2ccccc2)s1 (centres undefined)	-3	-16	0	5	nt	nt
COc1ccc(-c2cc(-c3ccccc3)nc(NN)n2)cc1OC	-4	-3	-4	34*	5	3
C[C@@H]1C(=O)N2N=Cc3ccccc3[C@H]2N2N=Cc3ccccc3[C@@H]12	nt	2	nt	nt	nt	nt
O=C(N/N=C/c1cc(Cl)cc(Cl)c1O)c1ccncc1	-3	-19	-1	8	nt	nt
C=CCNC(=S)NNc1nc2sc3c(c2c(=O)[nH]1)CC(C)(C)OC3	-1	8	-2	34*	17	1
CCCC(=O)N1CCCC(c2cc(C(=O)NCc3cccnc3)no2)C1 (centres undefined)	nt	-4	nt	nt	nt	nt
SMILES	VIM-2 inh	HGIII-sPLA2 inh	IMP-1 inhibitor	PfM18AAP inh-1	PfM18AAP inh-2	CTSL1 confirm
Cc1ccc(CSCC(=O)Nc2cc(S(=O)(=O)N3CCOCC3)ccc2OCC(F)(F)F)cc1	nt	-9	nt	nt	nt	nt
Cc1ccc(-n2c(C)cc(/C=N/Nc3ccc([N+](=O)[O-])cn3)c2C)cc1	0	3	-2	-4	nt	nt
COC(=O)CCCc1nc2ccccc2s1	-3	1	-1	3	nt	nt
FC(F)Oc1ccc(/C=N/n2c(Cc3ccc(Br)cc3)n[nH]c2=S)cc1	-6	-4	-2	46*	-5	0
CCN(CC)C(=O)COCc1cc(-c2ccc3c(c2)OCO3)on1	-3	3	-1	-4	nt	nt
O=C(C1CC(=O)N(c2ccc3c(c2)OCCO3)C1)N1CCN(c2ccccc2O)CC1 (centres undefined)	-1	-4	-2	34*	5	1
COc1ccccc1NS(=O)(=O)c1cc(NC(=S)NCCN2CCOCC2)ccc1N1CCOCC1	1	4	-1	38*	12	1
CCOc1ccc(CC(=O)C2C(=O)CCCC2=O)cc1OCC	-4	nt	-3	33*	-25	-4
Nc1c(Cl)cc(-c2[nH]c3cc(C(=O)NCCO)ccc3c(=O)c2O)cc1Cl	4	1	-4	40*	-4	1
COc1ccc(C2Nc3cccc4cccc(c34)N2)cc1Br	1	-5	0	35*	-13	-2
CC(=O)/C(=N\Nc1ccc(C)cc1)N1CCOCC1	4	1	1	55*	-46	6
CCOC(=O)c1nc(NNC(C)=O)sc1C	-3	4	-3	37*	-3	-2
O=C(CSc1nnc(-c2cccs2)n1CC1CCCO1)N1CCCC1 (centres undefined)	-2	2	-2	-1	nt	nt
N#Cc1c(NC(=O)CSc2ccccn2)oc(-c2ccccc2)c1-c1ccccc1	-5	-9	-1	50*	-37	2
Cc1ccc(S(=O)(=O)N2CC3C(=O)C[C@@H](c4ccccc4)N(S(=O)(=O)c4ccc(CCCOCCOCCNC(=O)OC(C)(C)C)cc4)C3CC2c2ccccc2)cc1 (some centres undefined)	nt	-19	nt	nt	nt	nt
O=C(c1ccccn1)N1CCCC(N2CCN(c3ccccc3)CC2)C1 (centres undefined)	-2	-1	-4	2	nt	nt
Oc1ccc(/C=N/n2c(COc3ccccc3)n[nH]c2=S)cc1O	-3	3	-3	53*	20	-8
Cc1cc(/C=N/NC(=O)CC#N)c(C)n1-c1ccc([N+](=O)[O-])cc1	-2	-12	-3	34*	-50	-7
Nc1ccc(C=Cc2ccc(N)cc2)cc1	nt	7	nt	nt	nt	nt
CC(=O)c1cccc(NC(=O)c2ccc(-c3c(C)noc3C)c3ccoc23)c1	nt	-4	nt	nt	nt	nt
CC(COc1cccc(F)c1)CN1CCC(C(O)(c2ccccc2)c2ccccc2)CC1 (centres undefined)	nt	-15	nt	nt	nt	nt
c1ccc2c(c1)Nc1nccnc1S2	-6	2	-1	36*	4	-7
CC(=O)Nc1ccc(-c2ccnc3c2CC(C)(C(=O)NCc2ccc(F)c(F)c2)O3)cc1 (centres undefined)	nt	2	nt	nt	nt	nt
CCOC(=O)C1=C(C)NC(C)=C(C(=O)OCC)C1C(=O)OCC(=O)NCc1ccc(F)cc1	nt	-18	nt	nt	nt	nt
Cc1cccc2sc(NNC(=O)c3ccc4c(c3)OCCO4)nc12	0	19	-2	34*	-13	-6
CC(Cc1ccccc1)NC(=O)CCCN1C(=O)c2ccccc2C1=O (centres undefined)	-3	2	-4	0	nt	nt
O=C1c2ccccc2[C@@H]2C[C@@H](O)[C@H](Nc3cccc(C(F)(F)F)c3)CCN12	nt	-2	nt	nt	nt	nt
Cc1cc(NC(=O)CSc2ncnc3sccc23)no1	0	1	-2	1	nt	nt
N#C/C(=C\c1ccc(-c2cccc(C(F)(F)F)c2)o1)C(=O)Nn1cnnc1	1	4	2	33*	16	8
